Bioassay records as filed in PubChem.
This is a sample that favours compounds with a hit; in the whole collection about 1.4% have one here.
A3G deaminase: APOBEC3G DNA deaminase inhibitors, primary screen, biochemical, fluorescence, single-stranded DNA substrate, uHTS; hit rate 0.28% among 330,000; inhibition, % at 20 µM; recombinant A3G, ssDNA deamination FAM/TAMRA fluorescence;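 active = inhibition of at least 40% at 20 µM, with no more than 30% in the related APOBEC3A deaminase screen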;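 also: plate controls were DMSO wells with A3G for no effect and wells lacking A3G enzyme for full effect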
Target sequence (Q9HC16 whole entry, looked up): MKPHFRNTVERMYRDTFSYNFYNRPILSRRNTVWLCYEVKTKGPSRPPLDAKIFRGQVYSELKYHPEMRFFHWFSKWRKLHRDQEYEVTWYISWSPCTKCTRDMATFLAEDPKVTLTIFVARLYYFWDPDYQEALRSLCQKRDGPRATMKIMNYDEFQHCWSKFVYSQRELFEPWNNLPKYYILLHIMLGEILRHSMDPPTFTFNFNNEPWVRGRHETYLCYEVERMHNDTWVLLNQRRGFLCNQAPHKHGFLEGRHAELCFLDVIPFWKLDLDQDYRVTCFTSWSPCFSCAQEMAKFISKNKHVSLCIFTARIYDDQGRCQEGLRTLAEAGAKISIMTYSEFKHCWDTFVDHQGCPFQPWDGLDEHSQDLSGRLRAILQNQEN
APOBEC3A inh: APOBEC3A ssDNA deaminase inhibitors, primary screen, selectivity assay for APOBEC3G inhibitor project, biochemical, FAM/TAMRA oligo cleavage fluorescence; DNA dC->dU-editing enzyme APOBEC-3A (Homo sapiens), P31941; recombinant A3A, FAM/TAMRA ssDNA deamination fluorescence; inhibition, % at 20 µM; hit rate 0.41% among 330,000; AID 493011, 2011;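 active = at least 40% inhibition at 20 µM here, with at most 30% in a related deaminase screen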;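 also: plate controls were A3A with DMSO for no effect and wells lacking A3A enzyme for full effect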
Target sequence (P31941 whole entry, looked up): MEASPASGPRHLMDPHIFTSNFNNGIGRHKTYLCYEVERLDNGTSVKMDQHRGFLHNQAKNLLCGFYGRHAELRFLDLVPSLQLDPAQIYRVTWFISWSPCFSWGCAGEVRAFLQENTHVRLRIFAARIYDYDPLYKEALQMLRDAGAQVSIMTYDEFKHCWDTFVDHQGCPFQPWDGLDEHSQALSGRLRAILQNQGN
PfGluPho inh: PfG6PD enzyme inhibitors, primary screen, biochemical, fluorescence intensity, uHTS | inhibition, % at 20 µM | PfGluPho enzyme, NADPH resazurin-diaphorase fluorescence | hit rate 0.78% among 350,000 | AID 504690, 2011 | glucose-6-phosphate dehydrogenase-6-phosphogluconolactonase (Plasmodium falciparum 3D7);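 active = inhibition reaching at least a set limit at 20 µM in the primary screen, cut at about 59% in these data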;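 also: 0% = DMSO wells with substrate and 100% = DMSO wells lacking glucose-6-phosphate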
HKDC1 inhibitor: HKDC1 hexokinase inhibitors, primary screen, biochemical, fluorescence, uHTS. recombinant HKDC1, G6PDH/diaphorase resazurin coupled fluorescence. inhibition, % at 20 µM. hit rate 0.16% among 340,000;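 active = inhibition above about 35% when tested at 20 µM, limit read from the data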;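 also: plate controls were DMSO wells with enzyme for no effect and DMSO wells lacking enzyme for full effect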
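Material – in-house recombinant HK5 (HKDC1) enzyme · Quantity – HKDC1 at 5 µg/mL · Buffer or medium – pH 8.0 Tris buffer with 10 mM MgCl2 · Reagent – glucose with 1 mM ATP · Dosing – single 20 µM dose · Times – reaction time 90 min, room temperature, protected from light · Technique – resorufin fluorescence at 613 nm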
hiPSC survival: enhancers of single-cell hiPSC survival, primary screen, ATPlite luminescence; hit rate 0.044% among 360,000; survival enhancement, % at 20 µM; 100% = ROCK inhibitor wells, 0% = DMSO; in the data active = survival enhancement above about 18%;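 also: cells exposed to compounds for 16 hours before the ATP read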
HKDC1 act conf2: HKDC1 hexokinase activators, confirmation, biochemical, single concentration. shares compounds with HKDC1 inhibitor. recombinant HKDC1, G6PDH/diaphorase resazurin fluorescence; stronger effect = lower value. inhibition, % at 20 µM. hit rate 14% among 740. AID 504708, 2011;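 active = inhibition at or below a set negative limit, negative inhibition meaning the enzyme was activated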
Starred values were filed as active, the others as inactive; / = no result shown.

SMILES | A3G deaminase | APOBEC3A inh | PfGluPho inh | HKDC1 inhibitor | hiPSC survival | HKDC1 act conf2
CN(Cc1cc2ccccc2[nH]c1=O)S(C)(=O)=O | -4 | -1 | 3 | -8 | 2 | /
CCOC(=O)N1CCN(C(=O)Cc2cccc3ccccc23)CC1 | -1 | -2 | -8 | -7 | -1 | /
O=C(Nc1cccc(Cl)c1)c1csc([C@H]2C[C@H](O)[C@@H](CO)O2)n1 | / | / | / | / | 2 | /
O=S(=O)(NC1c2cccc3cccc(c23)C1N1CCNCC1)c1ccccc1 (stereo not drawn) | -1 | 1 | -42 | -56 | -4 | -95*
COc1ccc(CCNC(=O)C2CCN(C(=O)c3ccc([N+](=O)[O-])cc3)CC2)cc1 | 2 | 2 | 0 | -5 | -1 | /
COC(=O)c1sc(NC(=O)CSc2nc3nc(C)cc(C)n3n2)c(C(=O)OC)c1C | 1 | 6 | 44 | 35* | 0 | 26
Fc1ccc(N2C(=S)SC(=Nc3ccccc3)C2=Nc2ccccc2)cc1 | / | / | 7 | -50 | 2 | -32
Cn1c2ccccc2c(=O)c2c(=O)n(-c3ccccc3)c(C3CCCCC3)nc21 | -1 | 0 | 7 | 43* | 1 | 18
Cc1ccc(C)c(SCC(=O)NCc2ccco2)c1 | 3 | 6 | -6 | -4 | 2 | /
CCN(CC(=O)Nc1c(F)cccc1F)C(=O)/C=C/c1ccc2ccccc2n1 | 77 | 95 | -2 | 33 | 0 | 13
FC(F)(F)c1ccccc1NC(=S)NN=C1CCCCCC1 | 20 | -1 | -8 | -38 | / | -30
CN(C)c1ccc(NC(=O)Nc2ccc3c(c2)c(=O)n(C)n3Cc2ccc(Cl)cc2)cc1 | / | / | / | / | 2 | /
COc1cccc(N/N=C/c2cccc(Br)c2O)c1 | 17 | 0 | 30 | 2 | 0 | /
CSc1nc(C=Nc2ccccc2Cl)c(O)n1Cc1cccc(Cl)c1 | -1 | -3 | 7 | 4 | 2 | /
COc1cc(C(=O)O/N=C(\N)c2ccncc2)cc(OC)c1OC | -1 | -4 | -13 | -2 | -1 | /
CCC1(C)Cc2c(C#N)c(N)sc(=S)c2CO1 (stereo not drawn) | 17 | -1 | 32 | 10 | -2 | /
CC12CCC(C(=O)N/N=C/c3ccc(O)cc3O)(OC1=O)C2(C)C (stereo not drawn) | -6 | -6 | -44 | -39 | 0 | -35*
O=C(CSc1n[nH]c(-c2cccnc2)n1)Nc1ccc([N+](=O)[O-])cc1Br | -4 | -1 | 26 | 46* | 0 | 56
O=C1NC(=S)N/C1=C/c1cc2c(cc1[N+](=O)[O-])OCO2 | -4 | 0 | 0 | -67 | 0 | -37*
O=C1C(Cl)=C(N2CCCCC2)C(=O)C(Cl)=C1c1cnc(N2CCCCC2)s1 | 39 | 54 | 88* | 70* | -1 | 49
COc1ccc(NC(=O)CSc2ccc(-c3cccnc3)nn2)c(OC)c1 | -8 | -2 | 37 | 32 | 1 | 39
Nc1cc(=O)[nH]c(SCC(=O)NC2CCCc3ccccc32)n1 (stereo not drawn) | -6 | 1 | 3 | -9 | 0 | /
C=CCn1c(SCC(=O)N2CCOCC2)nnc1C(C)NC(=O)c1ccccc1 (stereo not drawn) | -1 | 0 | -4 | -5 | 0 | /
O/N=C/Cc1[nH]c2ccccc2c1-c1ccccc1 | -6 | -5 | 10 | 0 | 0 | /
COc1ccccc1NC(=O)Nc1nnc([C@H]2C[C@H](O)[C@@H](CO)O2)s1 | / | / | / | / | -1 | /
SMILES | A3G deaminase | APOBEC3A inh | PfGluPho inh | HKDC1 inhibitor | hiPSC survival | HKDC1 act conf2
O=c1[nH]c(=S)[nH]c2sccc12 | 12 | 4 | 16 | -5 | 0 | /
CC(=O)c1c(C)n(-c2ccccc2)c2ccc(OCC(N)=O)cc12 | -7 | -6 | 19 | -4 | 0 | /
O=C(NCC1CC1)c1ccc(-n2ccnc2)c2ccoc12 | / | / | / | / | 0 | /
O=C(COC(=O)/C=C/c1ccco1)NCc1ccccc1Cl | -4 | -2 | 7 | -7 | 1 | /
COc1ccccc1Nc1nnc(SCc2nnc(-c3cc(OC)c(OC)c(OC)c3)o2)s1 | -8 | -7 | 32 | 35 | 0 | 33
COc1ccc(OCCC(=O)OCC(=O)NCc2ccco2)cc1 | 7 | 14 | 6 | 5 | 4 | /
COc1ccc([C@@H]2C[C@H](c3ccccc3)Oc3cc(OC)c(OC)c(OC)c32)cc1 | 12 | -1 | 18 | 37* | 0 | -1
COc1cccc(CC(Cc2nc3ccccc3[nH]2)c2nc3ccccc3[nH]2)c1 (stereo not drawn) | -6 | -5 | 9 | 50* | 0 | -28
Cn1cccc1C(=O)NC1CCCCCC1 | -10 | -5 | 7 | -3 | 0 | /
CCC1CCCCN1C(=O)COc1cc(=O)n(C)c2ccccc12 (stereo not drawn) | -8 | -1 | 19 | 2 | -1 | /
O=C(O)Cn1nnc(COc2ccccc2)n1 | -4 | 2 | -3 | -4 | -1 | /
O=C(O)c1nn(CC(=O)N2CCN(c3ncc(C(F)(F)F)cc3Cl)CC2)c(=O)c2ccccc12 | -6 | 1 | -1 | 4 | 0 | /
O=C(O)[C@@H](c1ccccc1)N1Cc2ccccc2C1=O | -2 | -1 | -4 | 52* | -1 | 44
CCOC(=O)c1ccc(NC2=CC(=O)C(=O)c3ccccc32)cc1 | -4 | -3 | 46 | 33 | -4 | 28
CCOc1ccc(C(=O)NC(=S)Nc2ccccc2N2CCCCC2)cc1[N+](=O)[O-] | -8 | -5 | -1 | 8 | 0 | /
CC(=NNC(=S)N1CC2CCC(CC2)C1)c1cccc(C)n1 | / | / | 13 | -47 | -1 | -52*
Cc1nnc(SC(=O)N2c3ccccc3Sc3ccccc32)s1 | -12 | -8 | -2 | 33 | -2 | -11
O=S(=O)(NC1c2cccc3cccc(c23)C1N1CCN(CCO)CC1)c1ccccc1 (stereo not drawn) | / | / | -61 | -66 | 1 | -118*
CCOc1ccc(NC(=O)CN(C)C(=O)c2ccc(OCC3CCCO3)cc2)cc1OCC (stereo not drawn) | -8 | -3 | 4 | -6 | 0 | /
Cc1cc(C2=NNC(=Nc3ccc(S(=O)(=O)N4CCOCC4)cc3)SC2)c(C)n1C | -4 | -5 | 54 | -73 | 0 | -47*
O=S(=O)(c1ccc(NC(=S)NN=C(Cc2ccccc2)Cc2ccccc2)cc1)N1CCOCC1 | -11 | -4 | 29 | -47 | 4 | -44*
COCc1ccc(C(=O)Nc2cccc(S(=O)(=O)N(C)c3ccccc3)c2)cc1 | -1 | -1 | 18 | 1 | -1 | /
COc1ccc(S(=O)(=O)N2CCOCC2)cc1NC(=O)c1c(-c2ccccc2)noc1C | -5 | 1 | 4 | -6 | 1 | /
O=C(N/N=C1/C(=O)c2cccc3cccc1c23)c1ccc(Cl)cc1 | 1 | 3 | 26 | 43* | 1 | -2
